Data taken from ChEMBL document CHEMBL1153427, “1-Sulfonyl-4-acylpiperazines as selective cannabinoid-1 receptor (CB1R) inverse agonists for the treatment of obesity” (J Med Chem, 2009).

Key:
Cannabinoid receptor 1 [1] = target: T1, Cannabinoid receptor 1 (Homo sapiens, UniProt P21554); assay: Inverse agonist activity at human recombinant CB1R expressed in CHO cells assessed as increase in forskolin-stimulated cAMP level; format: functional, cell-based
Outline: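 Recombinant CB1R-CHO cells were incubated with test compound across a range of concentrations, plus forskolin and the phosphodiesterase inhibitor IBMX. Buffer was Earle's balanced salt solution with 5 mM MgCl₂, 10 mM HEPES pH 7.3 and 1 mg/mL BSA, for 30 min at room temperature, with cAMP read out.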

Cannabinoid receptor 1 [2] = target: T1, Cannabinoid receptor 1; assay: Displacement of [3H]CP-55940 from human recombinant CB1R expressed in CHO cells; format: cell-based
Outline: (§1)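 Radioligand competition used 0.5 nM [³H]CP55940 with recombinant human CB1R-CHO or CB2R-CHO membranes. Bound and free ligand were separated by filtration, and IC₅₀ came from nonlinear curve fitting.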

Cannabinoid receptor 2 = Cannabinoid receptor 2 (Homo sapiens, UniProt P34972); assay: Displacement of [3H]CP-55940 from human recombinant CB2R expressed in CHO cells; format: cell-based; outline: as §1
Sequence of Cannabinoid receptor 2 (P34972 whole entry): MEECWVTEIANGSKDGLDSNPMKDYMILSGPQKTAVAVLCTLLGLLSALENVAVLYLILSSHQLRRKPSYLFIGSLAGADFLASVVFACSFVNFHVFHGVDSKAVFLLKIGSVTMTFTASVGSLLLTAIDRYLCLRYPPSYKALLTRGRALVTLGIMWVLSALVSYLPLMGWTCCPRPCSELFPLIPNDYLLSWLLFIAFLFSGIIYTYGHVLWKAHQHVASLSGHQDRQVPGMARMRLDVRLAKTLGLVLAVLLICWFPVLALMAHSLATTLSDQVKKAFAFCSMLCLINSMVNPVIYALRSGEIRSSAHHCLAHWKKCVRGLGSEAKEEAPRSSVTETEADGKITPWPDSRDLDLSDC

T1 sequence (P21554 whole entry): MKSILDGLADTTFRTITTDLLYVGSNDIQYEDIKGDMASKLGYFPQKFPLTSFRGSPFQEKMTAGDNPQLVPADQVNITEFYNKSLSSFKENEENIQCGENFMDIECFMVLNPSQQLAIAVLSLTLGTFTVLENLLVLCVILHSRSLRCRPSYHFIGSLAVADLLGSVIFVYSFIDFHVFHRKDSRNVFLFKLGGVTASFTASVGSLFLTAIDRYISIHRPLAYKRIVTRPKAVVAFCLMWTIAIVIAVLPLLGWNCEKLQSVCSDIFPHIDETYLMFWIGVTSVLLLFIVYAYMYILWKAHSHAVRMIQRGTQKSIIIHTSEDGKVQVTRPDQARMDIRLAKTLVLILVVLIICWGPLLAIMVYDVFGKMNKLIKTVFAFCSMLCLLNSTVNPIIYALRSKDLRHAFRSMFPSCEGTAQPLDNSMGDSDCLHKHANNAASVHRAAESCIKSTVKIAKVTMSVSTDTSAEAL

Compound	EC50 (Cannabinoid receptor 1 [1])	IC50 (Cannabinoid receptor 1 [2])	IC50 (Cannabinoid receptor 2)
O=C(C1CC1)N1CCN(S(=O)(=O)c2cc(Cl)cc(Cl)c2)CC1	5 nM	780 nM	–
O=C(Cc1ccc(C(F)(F)F)cc1)N1CCN(S(=O)(=O)c2cc(C(F)(F)F)cc(C(F)(F)F)c2)CC1	1 nM	5 nM	> 10 µM
O=C(Cc1ccc(C(F)(F)F)cc1)N1CCN(S(=O)(=O)c2cc(Br)cc(C(F)(F)F)c2)CC1	1 nM	6 nM	> 10 µM
O=C(Cc1cccc(C(F)(F)F)c1)N1CCN(S(=O)(=O)c2cc(Cl)cc(Cl)c2)CC1	4.6 nM	150 nM	–
O=C(C1CC1)N1CCN(S(=O)(=O)c2cc(Cl)ccc2Cl)CC1	90 nM	6400 nM	–
O=C(C1CC1)N1CCN(S(=O)(=O)c2c(Cl)cccc2Cl)CC1	1500 nM	9700 nM	–
O=C(C1CCCCC1)N1CCN(S(=O)(=O)c2cccc(C(F)(F)F)c2)CC1	> 10000 nM	4200 nM	–
O=C(Cc1ccccn1)N1CCN(S(=O)(=O)c2cc(Cl)cc(Cl)c2)CC1	40 nM	3000 nM	–
O=C(C1CC1)N1CCN(S(=O)(=O)c2ccc(Cl)cc2)CC1	> 10000 nM	3500 nM	–
O=C(C1CC1)N1CCN(S(=O)(=O)c2c(Cl)cc(Cl)cc2Cl)CC1	1500 nM	9700 nM	–
COC(=O)c1cc(C(F)(F)F)cc(S(=O)(=O)N2CCN(C(=O)Cc3ccc(C(F)(F)F)cc3)CC2)c1	1 nM	5 nM	> 10 µM
O=C(C1CCCCC1)N1C2CC1CN(S(=O)(=O)c1cccc3ccccc13)C2	900 nM	> 10000 nM	–
CN(C)C(=O)Oc1cc(C(F)(F)F)cc(S(=O)(=O)N2CCN(C(=O)[C@@H]3C[C@H]3c3ccc(C(F)(F)F)cc3)CC2)c1	–	2 nM	–
O=C([C@@H]1C[C@H]1c1ccc(C(F)(F)F)cc1)N1CCN(S(=O)(=O)c2cc(-n3cccn3)cc(C(F)(F)F)c2)CC1	–	0.7 nM	> 10 µM
O=C([C@@H]1C[C@H]1c1ccc(C(F)(F)F)cc1)N1CCN(S(=O)(=O)c2cc(-n3nccn3)cc(C(F)(F)F)c2)CC1	–	0.6 nM	> 10 µM
O=C([C@@H]1C[C@H]1c1ccc(C(F)(F)F)cc1)N1CCN(S(=O)(=O)c2cc(-n3cncn3)cc(C(F)(F)F)c2)CC1	–	7 nM	> 10 µM
O=C([C@@H]1C[C@H]1c1ccc(C(F)(F)F)cc1)N1CCN(S(=O)(=O)c2cc(-n3ccnn3)cc(C(F)(F)F)c2)CC1	–	50 nM	> 10 µM
O=C([C@@H]1C[C@H]1c1ccc(C(F)(F)F)cc1)N1CCN(S(=O)(=O)c2cc(-c3ncon3)cc(C(F)(F)F)c2)CC1	–	0.3 nM	> 10 µM
Cc1[nH]ncc1-c1cc(C(F)(F)F)cc(S(=O)(=O)N2CCN(C(=O)[C@@H]3C[C@H]3c3ccc(C(F)(F)F)cc3)CC2)c1	–	20 nM	> 10 µM
O=C([C@@H]1C[C@H]1c1ccc(C(F)(F)F)cc1)N1CCN(S(=O)(=O)c2cc(-c3n[nH]c(=O)o3)cc(C(F)(F)F)c2)CC1	–	100 nM	> 10 µM
O=C([C@@H]1C[C@H]1c1ccc(C(F)(F)F)cc1)N1CCN(S(=O)(=O)c2cc(-c3n[nH]c(=O)[nH]3)cc(C(F)(F)F)c2)CC1	–	400 nM	> 10 µM
Nc1nnc(-c2cc(C(F)(F)F)cc(S(=O)(=O)N3CCN(C(=O)[C@@H]4C[C@H]4c4ccc(C(F)(F)F)cc4)CC3)c2)o1	–	400 nM	> 10 µM
Cc1nnc(-c2cc(C(F)(F)F)cc(S(=O)(=O)N3CCN(C(=O)[C@@H]4C[C@H]4c4ccc(C(F)(F)F)cc4)CC3)c2)[nH]1	–	10 nM	> 10 µM
CC(C)(C)C(=O)Oc1cc(C(F)(F)F)cc(S(=O)(=O)N2CCN(C(=O)[C@@H]3C[C@H]3c3ccc(C(F)(F)F)cc3)CC2)c1	–	8 nM	–
CCOC(=O)Oc1cc(C(F)(F)F)cc(S(=O)(=O)N2CCN(C(=O)[C@@H]3C[C@H]3c3ccc(C(F)(F)F)cc3)CC2)c1	–	8 nM	–
O=C(CCc1ccc(C(F)(F)F)cc1)N1CCN(S(=O)(=O)c2cc(Cl)cc(Cl)c2)CC1	0.5 nM	26 nM	–
O=C(C1CCCCC1)N1CCN(S(=O)(=O)c2cc(C(F)(F)F)cc(C(F)(F)F)c2)CC1	1 nM	–	> 10 µM
O=C(C1CCCCC1)N1CCN(S(=O)(=O)c2cc(Cl)cc(Cl)c2)CC1	0.5 nM	–	> 10 µM
O=C(C1CCCCC1)N1C2CCC1CN(S(=O)(=O)c1cccc3ccccc13)C2	300 nM	3100 nM	–
O=C(Cc1ccc(C(F)(F)F)cc1)N1CCN(S(=O)(=O)c2cc(C(F)(F)F)cc(C(F)(F)F)c2)C1	> 10000 nM	> 10000 nM	–
